Three molecules from ChEMBL document CHEMBL3227941, “3-Substituted adenines. In vitro enzyme inhibition and antiviral activity” (J Med Chem, 1979) can be followed below.

Data set [1] deals with Rattus norvegicus. In words: Inhibition of dopamine-beta-hydroxylase in Wistar rat assessed as reduction of norepinephrine level in brain at 50 mg/kg, ip after 3 hrs (reference value: 0.67 +/- 0.02 ug/g). In kind it is functional. Particulars: route intraperitoneal.
Data set [2] deals with Rattus norvegicus. As to the kind of experiment: Inhibition of dopamine-beta-hydroxylase in Wistar rat assessed as reduction of norepinephrine level in brain at 50 mg/kg, ip after 6 hrs (reference value: 0.67 +/- 0.02 ug/g). Conditions: route intraperitoneal. In kind it is functional.
The subject of data set [3] is Rattus norvegicus. As to the kind of experiment: Inhibition of dopamine-beta-hydroxylase in Wistar rat assessed as reduction of norepinephrine level in brain at 50 mg/kg, ip after 24 hrs (reference value: 0.67 +/- 0.02 ug/g). In kind it is functional. Particulars: route intraperitoneal.
In data set [4] the test system is Rattus norvegicus. In words: Inhibition of dopamine-beta-hydroxylase in Wistar rat assessed as reduction of norepinephrine level in heart at 50 mg/kg, ip after 3 hrs (reference value: 0.55 +/- 0.04 ug/g). In kind it is functional. Particulars: route intraperitoneal.
Data set [5] concerns Rattus norvegicus. In words: Inhibition of dopamine-beta-hydroxylase in Wistar rat assessed as reduction of norepinephrine level in heart at 50 mg/kg, ip after 6 hrs (reference value: 0.55 +/- 0.04 ug/g). Particulars: route intraperitoneal. In kind it is functional.
The test system of data set [6] is Rattus norvegicus. As to the kind of experiment: Inhibition of dopamine-beta-hydroxylase in Wistar rat assessed as reduction of norepinephrine level in heart at 50 mg/kg, ip after 24 hrs (reference value: 0.55 +/- 0.04 ug/g). In kind it is functional. Conditions: route intraperitoneal.
The subject of data set [7] is Rattus norvegicus. As to the kind of experiment: Inhibition of dopamine-beta-hydroxylase in Wistar rat assessed as reduction of adrenal catecholamine level at 50 mg/kg, ip after 3 hrs assessed per adrenal pair (reference value: 10.6 +/- 0.7 ug). In kind it is functional. Conditions: route intraperitoneal.
For data set [8], the system named is Rattus norvegicus. In words: Inhibition of dopamine-beta-hydroxylase in Wistar rat assessed as reduction of adrenal catecholamine level at 50 mg/kg, ip after 6 hrs assessed per adrenal pair (reference value: 10.6 +/- 0.7 ug). In kind it is functional. Particulars: route intraperitoneal.
Data set [9] concerns Rattus norvegicus. As to the kind of experiment: Inhibition of dopamine-beta-hydroxylase in Wistar rat assessed as reduction of adrenal catecholamine level at 50 mg/kg, ip after 24 hrs assessed per adrenal pair (reference value: 10.6 +/- 0.7 ug). Conditions: route intraperitoneal. In kind it is functional.
Data set [10] deals with Vaccinia virus. In words: Antiviral activity against Vaccinia virus infected in mouse assessed as assessed as protection against viral infection. In kind it is functional, organism-based. Conditions: Orthopoxvirus vaccinia.
Data set [11] concerns Transmissible gastroenteritis virus. In words: Antiviral activity against Transmissible gastroenteritis virus infected in pig at 25 mg/animal administered 3 times per day. In kind it is functional, organism-based. In short, it runs like this: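 Piglets weighing 4-5 lb dosed at 25 mg/pig three times daily and challenged with virus. Weight and survival monitored against untreated controls over 72 h.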

For the next data set, the system named is Sus scrofa. In words: Toxicity in Transmissible gastroenteritis virus infected pig at 25 mg/animal administered 3 times per day. In kind it is organism-based. Conditions: in vivo. In outline: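 Piglets (4-5 lb), four per treated group with two untreated controls, were given 25 mg/pig three times a day and challenged with virus. Body weight was followed from 24 h after challenge through 48 h, and animals were watched for signs of illness and for deaths.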

Data set [12] is described as follows: Cytotoxicity against Vaccinia virus infected African green monkey BSC1 cells at 100 ug/ml. In kind it is cell-based. Conditions: chlorocebus aethiops, bsc-1.
For data set [13], the target named is T1, Dopamine beta-hydroxylase (Bos taurus, UniProt P15101).
T1 sequence (P15101 whole entry): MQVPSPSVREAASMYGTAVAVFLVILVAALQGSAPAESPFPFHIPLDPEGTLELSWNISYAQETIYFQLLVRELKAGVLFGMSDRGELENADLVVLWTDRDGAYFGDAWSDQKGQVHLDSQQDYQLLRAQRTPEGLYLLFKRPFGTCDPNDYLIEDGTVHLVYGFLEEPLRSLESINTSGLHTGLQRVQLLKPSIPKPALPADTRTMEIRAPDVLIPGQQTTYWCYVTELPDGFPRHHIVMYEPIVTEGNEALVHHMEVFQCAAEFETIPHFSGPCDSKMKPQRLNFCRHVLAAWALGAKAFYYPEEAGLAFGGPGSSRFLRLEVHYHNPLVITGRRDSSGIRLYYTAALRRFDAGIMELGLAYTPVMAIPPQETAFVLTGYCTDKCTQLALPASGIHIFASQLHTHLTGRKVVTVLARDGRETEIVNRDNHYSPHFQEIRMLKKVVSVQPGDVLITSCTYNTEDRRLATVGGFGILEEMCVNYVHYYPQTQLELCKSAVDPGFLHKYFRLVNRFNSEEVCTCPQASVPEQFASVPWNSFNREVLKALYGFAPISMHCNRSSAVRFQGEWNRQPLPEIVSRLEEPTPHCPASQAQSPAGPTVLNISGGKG
As to the kind of experiment: Inhibition of bovine adrenal medullae dopamine-beta-hydroxylase. Set-up: species or system Adrenal medulla. Conditions: read-out: I50 (converted).

Data set [14] relates to Human alphaherpesvirus 1. In words: Antiviral activity against HSV1 infected in African green monkey BSC-1 cells assessed as inhibition of virus multiplication at 50 ug/ml after 96 hrs by plaque reduction assay. In kind it is functional. Conditions: Human alphaherpesvirus 1, BSC-1, 96 h. On the technique in general: Plaque reduction counts the foci of infection that form in a cell layer.

In data set [15] the test system is Human alphaherpesvirus 1. As to the kind of experiment: Antiviral activity against HSV1 infected in African green monkey BSC-1 cells assessed as inhibition of virus multiplication at 25 ug/ml after 96 hrs by plaque reduction assay. Conditions: Human alphaherpesvirus 1, BSC-1, 96 h. In kind it is functional.
Data set [16] deals with Human alphaherpesvirus 1. In words: Antiviral activity against HSV1 infected in African green monkey BSC-1 cells assessed as inhibition of virus multiplication at 12 ug/ml after 96 hrs by plaque reduction assay. In kind it is functional. Particulars: Human alphaherpesvirus 1, BSC-1, 96 h.
In data set [17] the test system is Human alphaherpesvirus 1. As to the kind of experiment: Antiviral activity against HSV1 infected in African green monkey BSC-1 cells assessed as inhibition of virus multiplication at 6 ug/ml after 96 hrs by plaque reduction assay. In kind it is functional. Particulars: Human alphaherpesvirus 1, BSC-1, 96 h.
The test system of data set [18] is Vaccinia virus. In words: Antiviral activity against Vaccinia virus infected in African green monkey BSC-1 cells assessed as inhibition of virus multiplication at 50 ug/ml after 96 hrs by plaque reduction assay. In kind it is functional. Particulars: Orthopoxvirus vaccinia, BSC-1, 96 h.
The subject of data set [19] is Vaccinia virus. As to the kind of experiment: Antiviral activity against Vaccinia virus infected in African green monkey BSC-1 cells assessed as inhibition of virus multiplication at 25 ug/ml after 96 hrs by plaque reduction assay. In kind it is functional. Particulars: Orthopoxvirus vaccinia, BSC-1, 96 h.
The test system of data set [20] is Vaccinia virus. In words: Antiviral activity against Vaccinia virus infected in African green monkey BSC-1 cells assessed as inhibition of virus multiplication at 12 ug/ml after 96 hrs by plaque reduction assay. In kind it is functional. Conditions: Orthopoxvirus vaccinia, BSC-1, 96 h.
The subject of data set [21] is Vaccinia virus. In words: Antiviral activity against Vaccinia virus infected in African green monkey BSC-1 cells assessed as inhibition of virus multiplication at 6 ug/ml after 96 hrs by plaque reduction assay. In kind it is functional. Conditions: Orthopoxvirus vaccinia, BSC-1, 96 h.
Data set [22] has as its system Vaccinia virus. As to the kind of experiment: Antiviral activity against Vaccinia virus infected in African green monkey BSC-1 cells assessed as inhibition of virus multiplication at 3 ug/ml after 96 hrs by plaque reduction assay. In kind it is functional. Conditions: Orthopoxvirus vaccinia, BSC-1, 96 h.
In data set [23] the test system is Human alphaherpesvirus 1. In words: Antiviral activity against HSV1 infected in mouse assessed as assessed as protection against viral infection. In kind it is functional, organism-based.
A short description of data set [24]: Cytotoxicity against HSV1 infected African green monkey BSC1 cells at 50 ug/ml. In kind it is cell-based. Conditions: chlorocebus aethiops, bsc-1.
A short description of data set [25]: Cytotoxicity against HSV1 infected African green monkey BSC1 cells at 25 ug/ml. In kind it is cell-based. Particulars: chlorocebus aethiops, bsc-1.
A short description of data set [26]: Cytotoxicity against Vaccinia virus infected African green monkey BSC1 cells at 50 ug/ml. In kind it is cell-based. Particulars: chlorocebus aethiops, bsc-1.
Data set [27] in a line: Cytotoxicity against Vaccinia virus infected African green monkey BSC1 cells at 25 ug/ml. In kind it is cell-based. Particulars: chlorocebus aethiops, bsc-1.

SMILES strings stand for the structures. Calls of active or inactive are those of the source. The rule behind the calls is not given here.

As for `Br.CCCCCn1cnc(N)c2ncnc1-2.Cl`, the Activity with Rattus norvegicus [1] amounted to 0.65 µg/g; in the data set with Rattus norvegicus [2], 0.62 µg/g; in the data set on Rattus norvegicus [3], 0.62 µg/g; in the data set on Rattus norvegicus [4], 0.59 µg/g; in the data set on Rattus norvegicus [5], 0.57 µg/g; with Rattus norvegicus [6], 0.56 µg/g. Besides, the Activity amounted to 14.1 µg in the data set on Rattus norvegicus [7], 12.1 µg with Rattus norvegicus [8] and 11.3 µg with Rattus norvegicus [9].
Regarding `Nc1ncn(Cc2ccccc2Br)c2ncnc1-2`, the outcome (in the data set with Vaccinia virus [10]; in data set [11]; with Human alphaherpesvirus 1 [23]) was inactive. The Activity entry (with Sus scrofa; in data set [12]) was “Toxic” throughout. Moreover, the IC50 in data set [13] was 658 µM. In addition, the inhibition at 50 µg/mL in the data set on Human alphaherpesvirus 1 [14] and with Vaccinia virus [18] was 100% throughout. For the same molecule, the inhibition at 25 µg/mL in the data set on Human alphaherpesvirus 1 [15] and in the data set on Vaccinia virus [19] was 100% throughout. Besides, the inhibition (commonly the change of the read-out against control, counted positive when it falls) at 12 µg/mL was found to be 100% in the data set with Human alphaherpesvirus 1 [16] and 34% in the data set on Vaccinia virus [20]. Besides, the inhibition at 6 µg/mL with Human alphaherpesvirus 1 [17] amounted to 71%; with Vaccinia virus [21] it was 0%. Further, the inhibition at 3 µg/mL in the data set with Vaccinia virus [22] worked out at 0%.
For the molecule `Cc1ccc(Cn2cnc(N)c3ncnc2-3)cc1C`, the Activity entry in data set [24], in data set [25], in data set [12], in data set [26] and in data set [27] was “Toxic” throughout. Also, the IC50 in data set [13] is 79 µM. For the same molecule, the inhibition at 12 µg/mL in the data set with Human alphaherpesvirus 1 [16] worked out at 42%; in the data set with Vaccinia virus [20], 0%. Further, the inhibition at 6 µg/mL with Human alphaherpesvirus 1 [17] and in the data set on Vaccinia virus [21] was 0% in each case. The inhibition at 3 µg/mL in the data set on Vaccinia virus [22] came to 0%.
